What was measured:
Rattus norvegicus [1] = organism: Rattus norvegicus; assay: Tested for inhibition of [3H]-dopamine uptake into rat striatal synaptosomes; format: functional; conditions: Brain
[2] = biological target: Sodium-dependent dopamine transporter (Rattus norvegicus, UniProt P23977); assay: Tested for inhibition of [3H]cocaine binding to rat striatal P2 membranes; format: cell membranes, Membrane
Outline: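 Fresh rat striatal P2 membranes in 10 mM Na2HPO4/0.25 M sucrose, pH 7.4, 200 μg protein. Filtration on PEI-soaked GF/B filters.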

[3] = biological target: Sodium-dependent dopamine transporter (Rattus norvegicus) (UniProt P23977); assay: Inhibitory effect of [3H]cocaine binding when pre incubation was conducted under reduced lighting; design: concentration or dose not given beside the values
Outline: (§1)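 Ligand (final 100 μM or as indicated, in DMSO or H2O) or vehicle preincubated 5 min with rat striatal membranes, either under reduced lighting or 4 in. from a UV source. […] Remaining binding expressed as percent of control.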

[4] = biological target: Sodium-dependent dopamine transporter (Rattus norvegicus) (UniProt P23977); assay: Inhibitory effect of [3H]cocaine binding when pre incubation was conducted under ultraviolet light; design: concentration or dose not given beside the values; outline: as §1
Rattus norvegicus [5] = organism: Rattus norvegicus; assay: Tested for inhibition of [3H]dopamine uptake into rat striatal synaptosomes; format: functional; conditions: Brain

Chain of Sodium-dependent dopamine transporter (Rattus norvegicus) (P23977 whole entry): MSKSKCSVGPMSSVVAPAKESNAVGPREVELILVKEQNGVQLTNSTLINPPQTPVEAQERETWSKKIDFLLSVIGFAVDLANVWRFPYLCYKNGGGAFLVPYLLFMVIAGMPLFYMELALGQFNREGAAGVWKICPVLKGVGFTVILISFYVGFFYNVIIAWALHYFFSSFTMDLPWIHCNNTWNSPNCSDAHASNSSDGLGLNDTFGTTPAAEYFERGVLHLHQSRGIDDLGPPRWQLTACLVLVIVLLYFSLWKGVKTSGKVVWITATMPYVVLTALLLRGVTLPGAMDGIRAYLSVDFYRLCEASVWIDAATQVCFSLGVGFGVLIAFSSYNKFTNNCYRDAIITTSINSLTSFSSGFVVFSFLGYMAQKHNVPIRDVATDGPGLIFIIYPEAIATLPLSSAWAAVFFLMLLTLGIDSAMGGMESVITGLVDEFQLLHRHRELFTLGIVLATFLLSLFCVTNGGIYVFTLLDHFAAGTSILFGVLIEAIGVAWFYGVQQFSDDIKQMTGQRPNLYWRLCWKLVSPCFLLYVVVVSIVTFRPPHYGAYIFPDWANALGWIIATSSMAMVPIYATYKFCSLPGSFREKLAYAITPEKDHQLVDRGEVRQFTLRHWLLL
Chain of Sodium-dependent dopamine transporter (P23977 whole entry): as above

Row | Structure (SMILES) | IC50 (Rattus norvegicus [1]) | IC50 [2] | Control [3] | Control [4] | IC50 (Rattus norvegicus [5])
1 | COC(=O)C1C(OC(=O)Nc2ccc(N=[N+]=[N-])cc2)C[C@H]2CCC1N2C (some centres undefined) | 1180 nM | 1000 nM | 86.3% | 32.5% | 
2 | COC(=O)C1C(OC(=O)Nc2ccc(N=C=S)cc2)C[C@H]2CCC1N2C (some centres undefined) | 490 nM | 260 nM | 12.3% | 18.5% | 
3 | COC(=O)[C@@H]1C2CC[C@@H](C[C@@H]1OC(=O)c1ccccc1)N2C (single isomer, unassigned) [COCAINE] | 210 nM |  | 138% | 74.1% | 
4 | COC(=O)C1C(OC(=O)Nc2cccc(N=C=S)c2)C[C@H]2CCC1N2C (some centres undefined) |  | 960 nM | 33.4% | 29.1% | 4900 nM
5 | COC(=O)C1C(OC(=O)Nc2cccc(N=[N+]=[N-])c2)C[C@H]2CCC1N2C (some centres undefined) | 3900 nM | 630 nM | 102% | 39.1% | 
